From paper PMC8327618 (Journal of the American Chemical Society, 2021)

How the values were obtained:
[1] = Spectroscopic characterization in 0.1 M NaOH; format: physicochemical; conditions: in 0.1M NaOH(aq); for ε: at max absorption; for Φfl: relative to fluorescein
[2] = pH titration of absorbance; format: physicochemical; conditions: for phenolic pKa (transition to the dianion): absorbance at λmax vs pH, 10 mM buffers, 150 mM NaCl, 2 μM dye
Method in brief: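 Dichlorofluorescein dyes at 2 μM in 10 mM buffered solutions containing 150 mM NaCl, spanning pH 2.4 to 9.8 (intermediate steps 3.1–9.2); absorbance spectra recorded and normalized. Normalized absorbance at λmax plotted against pH and fitted to sigmoidal dose-response curves to obtain pKa; n = 3 independent determinations, error as ± SEM.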

HEK293T (HEK) cells = test: Cell permeability by fluorescence microscopy; format: cell-based; conditions: 500 nM, 20 min, 37 °C
Method in brief: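 HEK293T cells incubated with 500 nM test compound (free acid or acetoxymethyl ester forms) for 20 min at 37 °C, washed once with HBSS, then imaged by widefield fluorescence and DIC microscopy to assess uptake.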

[3] = MTT reduction assay, cellular toxicity; format: cell-based

With “2’,7’-difluoro-3-phosphonofluorescein [compound 5]” the λem [1] was 508 nm, the λmax [1] was 488 nm and the ε [1] was 84,000 M^−1cm^−1. For the same compound, the Φfl [1] was 0.94 and the “phenolic pKa (transition to the dianion)” value [2] was 4.8.
With `O=c1ccc2c(-c3ccccc3P(=O)(O)O)c3ccc(O)cc3oc-2c1` [compound 6, 3-phosphonofluorescein] the λem [1] was 508 nm, the λmax [1] was 487 nm and the ε [1] was 75,000 M^−1cm^−1. The Φfl [1] was 0.99 and the “phenolic pKa (transition to the dianion)” value [2] was 6.4.
For “2’,7’-dichloro-3-phosphonofluorescein [compound 4]”, the “uptake into cells / cell permeability” value (HEK293T (HEK) cells) was “no uptake”, the λem [1] was 517 nm and the λmax [1] was 498 nm. The ε [1] was 88,000 M^−1cm^−1, the Φfl [1] was 0.90 and the “pKa of trianion formation (phosphonate, hypsochromic shift)” value ([2]; quantification of 5 nm hypsochromic shift with increasing pH) was 7.8. The cellular toxicity [3] was “very low cellular toxicity”.
For “2’,7’-dichloro-3-sulfonofluorescein [sF.Cl, reference compound]”, the λem [1] was 526 nm, the λmax [1] was 509 nm and the ε [1] was 87,000 M^−1cm^−1. It also gave a Φfl [1] of 0.89.
For `O=C1OC2(c3ccc(O)cc3Oc3cc(O)ccc32)c2ccccc21` [fluorescein, reference compound], the λem [1] was 514 nm, the λmax [1] was 491 nm and the ε [1] was 88,000 M^−1cm^−1. It also gave a Φfl [1] of 0.92.
Work on “2’,7’-dichloro-3-carboxyfluorescein [2’,7’-dichloro-3-carboxy-fluorescein, reference compound]” yielded a λmax [1] of 502 nm.
